In ChEMBL document CHEMBL1137710, “Synthesis and in vitro antitumor activity of new quinoxaline derivatives” (2009):

Assays:
Format in all cases: functional
[1] = system: NCI/ADR-RES; experiment: Growth inhibition of human NCI/ADR-RES cells after 48 hrs by sulforhodamine B assay
Outline: (§1)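 NCI 60-human-tumor-cell-line panel, with compounds tested over a 5-log dose range. Values are taken from dose-response curves as log10 molar concentrations: GI50 is 50% net growth inhibition, TGI is total growth inhibition, and LC50 is 50% net cell death.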

[2] = system: K562; experiment: Growth inhibition of human K562 cells after 48 hrs by sulforhodamine B assay; details: K562, 48 h; outline: as §1
[3] = Growth inhibition of human Hs 578T cells after 48 hrs by sulforhodamine B assay; outline: as §1
[4] = system: 786-0; experiment: Growth inhibition of human 786-0 cells after 48 hrs by sulforhodamine B assay; details: 786-0, 48 h; outline: as §1
[5] = system: OVCAR-5; experiment: Growth inhibition of human OVCAR5 cells after 48 hrs by sulforhodamine B assay; details: OVCAR-5, 48 h; outline: as §1
[6] = system: NCI-H322M; experiment: Growth inhibition of human NCI-H322M cells after 48 hrs by sulforhodamine B assay; outline: as §1
[7] = system: SF-295; experiment: Growth inhibition of human SF295 cells after 48 hrs by sulforhodamine B assay; details: SF-295, 48 h; outline: as §1
[8] = system: UACC-62; experiment: Growth inhibition of human UACC62 cells after 48 hrs by sulforhodamine B assay; details: UACC-62, 48 h
Outline: (§2)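 Run in the NCI 60-human-tumour-cell-line panel, tested over a 5-log dose range. Dose–response curves gave three values per cell line, each as a log10 molar concentration: GI50 (50% inhibition of net cell growth), TGI (total inhibition of net growth) and LC50 (50% net cell death). The mean graph midpoint is the arithmetic mean over all lines, with insensitive lines entered at the highest concentration tested.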

[9] = system: COLO 205; experiment: Growth inhibition of human COLO205 cells after 48 hrs by sulforhodamine B assay; details: COLO 205, 48 h; outline: as §1
[10] = system: MCF7; experiment: Anticancer activity against human MCF7 cells assessed as cell growth at 100 uM after 48 hrs by sulforhodamine B assay; details: MCF7, 48 h, read-out: Activity
[11] = system: SF-268; experiment: Growth inhibition of human SF268 cells after 48 hrs by sulforhodamine B assay; details: SF-268, 48 h; outline: as §1
[12] = system: SF-268; experiment: Anticancer activity against human SF268 cells assessed as cell growth at 100 uM after 48 hrs by sulforhodamine B assay; details: SF-268, 48 h, read-out: Activity
[13] = system: SK-MEL-28; experiment: Growth inhibition of human SK-MEL-28 cells after 48 hrs by sulforhodamine B assay; details: SK-MEL-28, 48 h; outline: as §1
[14] = system: MDA-MB-435; experiment: Growth inhibition of human MDA-MB-435 cells after 48 hrs by sulforhodamine B assay; details: MDA-MB-435, 48 h; outline: as §1
[15] = system: CAKI-1; experiment: Growth inhibition of human Caki1 cells after 48 hrs by sulforhodamine B assay; details: CAKI-1, 48 h; outline: as §1
[16] = system: NCI-H522; experiment: Growth inhibition of human NCI-H522 cells after 48 hrs by sulforhodamine B assay; details: NCI-H522, 48 h; outline: as §1
[17] = system: SK-MEL-2; experiment: Growth inhibition of human SK-MEL-2 cells after 48 hrs by sulforhodamine B assay; details: SK-MEL-2, 48 h; outline: as §1
[18] = system: MDA-MB-231; experiment: Growth inhibition of human MDA-MB-231 cells after 48 hrs by sulforhodamine B assay; details: MDA-MB-231, 48 h; outline: as §1
[19] = system: OVCAR-4; experiment: Growth inhibition of human OVCAR4 cells after 48 hrs by sulforhodamine B assay; details: OVCAR-4, 48 h; outline: as §1
[20] = system: SW-620; experiment: Growth inhibition of human SW620 cells after 48 hrs by sulforhodamine B assay; details: SW-620, 48 h; outline: as §2
[21] = system: NCI-H23; experiment: Growth inhibition of human NCI-H23 cells after 48 hrs by sulforhodamine B assay; details: NCI-H23, 48 h; outline: as §1
[22] = system: OVCAR-3; experiment: Growth inhibition of human OVCAR-3 cells after 48 hrs by sulforhodamine B assay; details: OVCAR-3, 48 h; outline: as §1
[23] = Growth inhibition of human […] cells after 48 hrs by sulforhodamine B assay; outline: as §1
[24] = system: HCT-116; experiment: Growth inhibition of human HCT116 cells after 48 hrs by sulforhodamine B assay; details: HCT-116, 48 h; outline: as §1
[25] = system: SNB-19; experiment: Growth inhibition of human SNB19 cells after 48 hrs by sulforhodamine B assay; details: SNB-19, 48 h; outline: as §2
[26] = system: LOX IMVI; experiment: Growth inhibition of human LOXIMVI cells after 48 hrs by sulforhodamine B assay; outline: as §1
[27] = system: U-251; experiment: Growth inhibition of human U251 cells after 48 hrs by sulforhodamine B assay; details: U-251, 48 h; outline: as §2
[28] = system: M14; experiment: Growth inhibition of human M14 cells after 48 hrs by sulforhodamine B assay; details: M14, 48 h; outline: as §1
[29] = system: SK-MEL-5; experiment: Growth inhibition of human SK-MEL-5 cells after 48 hrs by sulforhodamine B assay; details: SK-MEL-5, 48 h; outline: as §1
[30] = system: RXF 393; experiment: Growth inhibition of human RXF393 cells after 48 hrs by sulforhodamine B assay; details: RXF 393, 48 h; outline: as §1
[31] = read-out: pLC50 (the source's name) (converted)

## Nc1cc(N)c2nc(-c3ccccc3)c(Sc3ccc(F)cc3)nc2c1
[1]
  GI50: 16.6 µM
[1]; [31]
  CC50: 72.4 µM
[1]; read-out: pTGI (converted)
  TGI: 34.7 µM
[2]
  GI50: 39.8 µM
  LC50: > 100 µM
[2]; read-out: pTGI (converted)
  TGI: 38.9 µM
[3]
  GI50: 26.9 µM
[3]; [31]
  CC50: > 100 µM
[3]; read-out: pTGI (converted)
  TGI: 61.7 µM
[4]
  GI50: > 100 µM
[4]; [31]
  CC50: > 100 µM
[4]; read-out: pTGI (converted)
  TGI: > 100 µM
[5]
  GI50: 19.1 µM
[5]; [31]
  CC50: > 100 µM
[5]; read-out: pTGI (converted)
  TGI: 45.7 µM
[6]
  GI50: 20.4 µM
  LC50: 70.8 µM
[6]; read-out: pTGI (converted)
  TGI: 38 µM
[7]
  GI50: 13.8 µM
  LC50 (50% net cell kill): 64.6 µM
[7]; read-out: pTGI (converted)
  TGI: 30.2 µM
[8]
  GI50: 16.6 µM
[8]; [31]
  CC50: 60.3 µM
[8]; read-out: pTGI (converted)
  TGI: 31.6 µM
[9]
  GI50: 21.9 µM
  LC50 (50% net cell kill): > 100 µM
[9]; read-out: pTGI (converted)
  TGI: 47.9 µM
[10]
  growth at 100 µM: 7%
[11]
  GI50: 17.8 µM
  LC50: 85.1 µM
[11]; read-out: pTGI (converted)
  TGI: 38.9 µM
[12]
  growth at 100 µM: 0%
[13]
  GI50: 23.4 µM
[13]; [31]
  CC50: > 100 µM
[13]; read-out: pTGI (converted)
  TGI: 53.7 µM
[14]
  GI50: 16.2 µM
[14]; [31]
  CC50: 66.1 µM
[14]; read-out: pTGI (converted)
  TGI: 33.1 µM
[15]
  GI50: > 100 µM
[15]; [31]
  CC50: > 100 µM
[15]; read-out: pTGI (converted)
  TGI: > 100 µM
[16]
  GI50: > 100 µM
  LC50: > 100 µM
[16]; read-out: pTGI (converted)
  TGI: > 100 µM
[17]
  GI50: 38 µM
[17]; [31]
  CC50: > 100 µM
[17]; read-out: pTGI (converted)
  TGI: > 100 µM
[18]
  GI50: 17.4 µM
[18]; [31]
  CC50: 83.2 µM
[18]; read-out: pTGI (converted)
  TGI: 38 µM
[19]
  GI50: 22.9 µM
[19]; [31]
  CC50: > 100 µM
[19]; read-out: pTGI (converted)
  TGI: 56.2 µM
[20]
  GI50: 22.9 µM
[20]; [31]
  CC50: > 100 µM
[20]; read-out: pTGI (converted)
  TGI: 50.1 µM
[21]
  GI50: 19.1 µM
  LC50 (50% net cell kill concentration): 81.3 µM
[21]; read-out: pTGI (converted)
  TGI: 39.8 µM
[22]
  GI50: 16.2 µM
[22]; [31]
  CC50: 69.2 µM
[22]; read-out: pTGI (converted)
  TGI: 33.9 µM
[23]
  GI50: 28.2 µM
  LC50: > 100 µM
[23]; read-out: pTGI (converted)
  TGI: 81.3 µM
[24]
  GI50: 14.8 µM
  LC50 (concentration causing 50% net cell death): 55 µM
[24]; read-out: pTGI (converted)
  TGI: 28.2 µM
[25]
  GI50: 20 µM
  LC50: 87.1 µM
[25]; read-out: pTGI (converted)
  TGI: 41.7 µM
[26]
  GI50: 22.9 µM
  LC50: 74.1 µM
[26]; read-out: pTGI (converted)
  TGI: 40.7 µM
[27]
  GI50: 16.2 µM
  LC50 (50% net cell kill): 61.7 µM
[27]; read-out: pTGI (converted)
  TGI: 31.6 µM
[28]
  GI50: 15.8 µM
[28]; [31]
  CC50: 58.9 µM
[28]; read-out: pTGI (converted)
  TGI: 30.9 µM
[29]
  GI50: 15.5 µM
[29]; [31]
  CC50: 70.8 µM
[29]; read-out: pTGI (converted)
  TGI: 33.1 µM
[30]
  GI50: > 100 µM
[30]; [31]
  CC50: > 100 µM
[30]; read-out: pTGI (converted)
  TGI: > 100 µM
